How the values were obtained:
[1] = Antioxidant activity assessed as […] reduction power at 1 uM after 1 hr by cupric ion reducing antioxidant capacity assay; format: physicochemical
[2] = Antioxidant activity assessed as trolox equivalent of AAPH radical scavenging activity at 1 uM after 2 mins by ORAC-RCoo assay; format: physicochemical
Outline: (§1)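 Peroxyl radical scavenging was measured by the oxygen radical absorbance capacity (ORAC) assay, with Trolox as the positive control. Values are reported as Trolox equivalents (TE).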

[3] = Antioxidant activity assessed as […] reduction power at 10 uM after 1 hr by cupric ion reducing antioxidant capacity assay; format: physicochemical
[4] = Metal chelating activity of the compound assessed as Cu2+ chelating activity at 10 uM by fluorescence assay relative to control; format: physicochemical
[5] = Inhibition of alpha-glucosidase (unknown origin) using 3 mM p-NPG solution at 50 uM relative to control; conditions: Rattus norvegicus
[6] = Antioxidant activity assessed as trolox equivalent of AAPH radical scavenging activity at 10 uM after 2 mins by ORAC-RCoo assay; format: physicochemical; outline: as §1

Compound	Activity [1] [µM]	Activity [2] [µM]	Activity [3] [µM]	Activity [4] [%]	inhibition [5] [%]	Activity [6] [µM]
C=CCc1ccc(O)c(O)c1 [HYDROXYCHAVICOL]	1.55	2.55	22.77	20.48	9.08	16.26
CCCCO[C@@H]1O[C@H](CO)[C@@H](O)[C@H](O)[C@H]1O	0.18	0.62	1.68	18.04		3.64
COc1cc(O[C@@H]2O[C@H](CO)[C@@H](O)[C@H](O)[C@H]2O)ccc1O [TACHIOSIDE]	0.21	0.21	0.63	21.42	4.6	1.65
OC[C@H]1O[C@@H](OCc2ccccc2)[C@H](O)[C@@H](O)[C@@H]1O	0.41	0.18	0.69	22.39	12	1.83
COc1cc(C[C@@H](O)CO)ccc1O[C@@H]1O[C@H](CO)[C@@H](O)[C@H](O)[C@H]1O	0.29	0.55	0.96	24.21	11.7	2.88
CC1=CC(=O)CC(C)(C)[C@@]1(O)CC[C@@H](C)O[C@@H]1O[C@H](CO)[C@@H](O)[C@H](O)[C@H]1O	0.21	0.12	0.34	20.5	6.9	0.92
OC[C@@]1(O)CO[C@@H](OC[C@H]2O[C@@H](OCc3ccccc3)[C@H](O)[C@@H](O)[C@@H]2O)[C@@H]1O	0.46	0.15	0.84	19.3	7.93	1.61
CC(C)O[C@@H]1O[C@H](CO)[C@@H](O)[C@H](O)[C@H]1O	0.29	0.22	0.54	20.97	7.31	1.79
CCCCC[C@H](C)O[C@@H]1O[C@H](CO[C@@H]2OC[C@@H](O)[C@H](O)[C@H]2O)[C@@H](O)[C@H](O)[C@H]1O	0.17	0.48	0.59	20.58	8.54	2.26
CC(C)O[C@@H]1O[C@H](CO[C@@H]2OC[C@@H](O)[C@H](O)[C@H]2O)[C@@H](O)[C@H](O)[C@H]1O	0.27	0.31	0.63	21.67	7.49	2.13
COc1cc(C[C@@H](O)CO)ccc1O	9.01	3.59	43.82	25		28.2
CCCCC[C@H](C)O[C@@H]1O[C@H](CO[C@@H]2OC[C@](O)(CO)[C@H]2O)[C@@H](O)[C@H](O)[C@H]1O	0.34	1.04	1.13	19.63	8.62	3.07
C=CCc1ccc(O[C@@H]2O[C@H](CO)[C@@H](O)[C@H](O)[C@H]2O)c(O[C@@H]2O[C@H](CO)[C@@H](O)[C@H](O)[C@H]2O)c1	0.32	0.17	0.65	21.8	7.02	1.71
